Laboratory results from ChEMBL document CHEMBL1157754, “Polyketides from the ascomycete fungus Leptosphaeria sp” (J Nat Prod, 2010).

Key:
Type in all cases: functional, organism-based
Microdochium nivale = assay: Antifungal activity against Fusarium nivale CGMCC 3.4600 after 48 hrs by Alamar blue assay; conditions: CGMCC 3.4600, 48 h
How it was run: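 Plant-pathogen broth microdilution per NCCLS, in triplicate. F. nivale was grown on PDA, then in broth at 28 °C for 48 h, and suspended at 10^4 hyphae/mL in PDB. Serial dilutions were made from a 4 mg/mL DMSO stock. Alamar blue was the indicator and carbendazim the positive control. After incubation at 28 °C for 48 h, fluorescence was read at 544/590 nm, and IC50 was derived from the inhibition-concentration plot.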

Pyricularia oryzae = assay: Antifungal activity against Pyricularia oryzae CGMCC 3.3283 after 48 hrs by Alamar blue assay; conditions: CGMCC 3.3283, 48 h
How it was run: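 Broth microdilution per NCCLS recommendations, in triplicate. Strain grown on PDA, then in broth at 28 °C for 48 h. Final suspension 10^4 hyphae/mL in PDB. Samples from 4 mg/mL DMSO stock, serially diluted. Alamar blue added as indicator; incubated 28 °C for 48 h. Fluorescence read at Ex/Em 544/590 nm. Inhibition plotted against concentration to give IC50.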

Aspergillus flavus = assay: Antifungal activity against Aspergillus flavus CGMCC 3.0951 after 48 hrs by Alamar blue assay; conditions: CGMCC 3.0951, 48 h

| SMILES | IC50 (Microdochium nivale) [µM] | IC50 (Pyricularia oryzae) [µM] | IC50 (Aspergillus flavus) [µM] |
| --- | --- | --- | --- |
| COC(=O)Nc1nc2ccccc2[nH]1 [CARBENDAZIM] | 2.6 | 5 |  |
| C[C@@H]1[C@H](O)[C@@H](C)/C=C/C=C/C=C/C=C/C=C/C=C/C=C/[C@H](O[C@@H]2O[C@H](C)[C@@H](O)[C@H](N)[C@@H]2O)C[C@@H]2O[C@](O)(C[C@@H](O)C[C@@H](O)[C@H](O)CC[C@@H](O)C[C@@H](O)CC(=O)O[C@H]1C)C[C@H](O)[C@H]2C(=O)O [AMPHOTERICIN B] |  |  | 3.3 |
| C[C@@H]1CC(=O)c2c(coc2-c2c(O)cccc2O)[C@@H]1O [LEPTOSPHAERIN A] | > 150 | > 150 | > 150 |
| Cc1cc(O)c2c(c1O)COc1cccc(O)c1C2=O [LEPTOSPHAERIN D] | 12.5 | 18.1 | > 150 |
| C[C@@H]1CC(=O)c2c(coc2-c2c(O)cccc2O)[C@H]1O [LEPTOSPHAERIN B] | > 150 | > 150 | > 150 |
| Cc1cc(CO)c2c(=O)c3c(O)cc(O)cc3oc2c1 [LEPTOSPHAERIN E] | > 150 | > 150 | > 150 |
| C[C@@H]1CC(O)=C2C(=O)c3c(O)cccc3O[C@]2(C)[C@H]1O [LEPTOSPHAERIN G] | > 150 | > 150 | 14.8 |
| C[C@@H]1C[C@H](O)[C@H]2C(=O)c3c(O)cccc3O[C@]2(C)[C@H]1O [LEPTOSPHAERIN F] | > 150 | > 150 | > 150 |
| CC1=C[C@H](O)[C@@]2(Oc3cccc(O)c3C2=O)[C@H](C)C1=O [LEPTOSPHAERIN C] | 144 | 80.3 | 81.4 |
